The results in this text go back to ChEMBL document CHEMBL2169763, “Chiral separation, configurational identification and antihypertensive evaluation of (±)-7,8-dihydroxy-3-methyl-isochromanone-4” (Bioorg Med Chem Lett, 2012).

Structures are written as SMILES. The source made the active and inactive calls. The calls are words filed in the database; no cut-off is given here.

The test system of data set [1] is Rattus norvegicus. Description: Antihypertensive activity in spontaneously hypertensive rat assessed as reduction in systolic arterial pressure at 80 mg/kg, po measured up to 24 hrs. Set-up: dose 80 mg/kg. The note with it: Artery. The format is functional, organism-based. In short, it runs like this: (§1)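 Spontaneously hypertensive rats received a single oral dose of 40 or 80 mg/kg. Systolic, diastolic and mean arterial pressure were recorded from 0 to 24 h after dosing, with heart rate monitored in parallel. Data are given as mean ± SEM (n = 8), and significance was tested against the respective control (p < 0.05, p < 0.01).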

Data set [2] relates to Rattus norvegicus. The data set can be described thus: Antihypertensive activity in spontaneously hypertensive rat assessed as reduction in mean arterial pressure at 80 mg/kg, po up to 24 hrs. The arrangement: dose 80 mg/kg. To be noted: Artery. The format is functional, organism-based. In short, it runs like this:
as §1

Data set [3] deals with Rattus norvegicus. Description: Toxicity in spontaneously hypertensive rat assessed as change in basal heart rate at 50 mg/kg, po measured up to 24 hrs. To be noted: in vivo. The arrangement: dose 50 mg/kg, route oral. The format is organism-based.
In data set [4] the test system is Rattus norvegicus. The data set can be described thus: Antihypertensive activity in spontaneously hypertensive rat assessed as reduction in diastolic arterial pressure at 80 mg/kg, po up to 24 hrs. Set-up: dose 80 mg/kg. The format is functional, organism-based. The note with it: Artery. In short, it runs like this: as §1
Data set [5] concerns Rattus norvegicus. Description: Antihypertensive activity in spontaneously hypertensive rat assessed as reduction in diastolic arterial pressure at 80 mg/kg, po at 6 hrs. The format is functional, Artery. The arrangement: scale not given: the % may be the effect or the level left. In short, it runs like this:
as §1

The subject of data set [6] is Rattus norvegicus. The data set can be described thus: Antihypertensive activity in spontaneously hypertensive rat assessed as reduction in diastolic arterial pressure at 40 mg/kg, po at 6 hrs. The format is functional, organism-based. The arrangement: dose 40 mg/kg. The note with it: Artery. In short, it runs like this: as §1
Data set [7] concerns Rattus norvegicus. The data set can be described thus: Antihypertensive activity in spontaneously hypertensive rat assessed as reduction in systolic arterial pressure at 40 mg/kg, po measured up to 24 hrs. The format is functional, organism-based. Set-up: dose 40 mg/kg. The note with it: Artery. In short, it runs like this:
as §1

As for `C[C@@H]1OCc2c(ccc(O)c2O)C1=O`, the result in data set [1], in data set [2] and in data set [4] was Active. Further, the Activity result in data set [3] was “Non-toxic”.

As to `C[C@H]1OCc2c(ccc(O)c2O)C1=O`, the Activity is 30% in data set [5] and “Non-toxic” in data set [3]. For the same compound, the result in data set [1], in data set [2] and in data set [4] was Active.

With `C[C@H](CS)C(=O)N1CCC[C@H]1C(=O)O`, the outcome in data set [6] and in data set [7] was Active.

For `CC1OCc2c(ccc(O)c2O)C1=O` (racemic), the result in data set [1], in data set [2] and in data set [4] was Active. In addition, the Activity entry in data set [3] was “Non-toxic”.
